What was measured:
PC-3 [1] = test: Cytotoxicity against human PC3 cells assessed as reduction in cell viability after 48 hrs under normoxic conditions by MTT assay; assay type: functional, cell-based; conditions: for IC50: PC-3, 48 h
Summary of the method: (§1)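 Cells cultured in high-glucose DMEM with 20% FBS at 37 °C and 5% CO2, seeded at 1x10^4/well, then dosed 24 h later (0–200 μM) for 48 h. Hypoxia: 1% O2, 5% CO2, balance N2 in a hypoxic workstation; normoxia: 20% O2 in air, 5% CO2. MTT (1 mg/ml) for 30 min at 37 °C, formazan dissolved in DMSO, A550. Untreated control set to 100%; quadruplicates, ≥3 cell batches, mean ± S.E.M.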

MDA-MB-231 [2] = test: Cytotoxicity against human MDA-MB-231 cells assessed as reduction in cell viability after 48 hrs under normoxic conditions by MTT assay; assay type: functional, cell-based; conditions: for IC50: MDA-MB-231, 48 h; summary of the method: as §1
HT-29 [3] = test: Cytotoxicity against human HT-29 cells assessed as cell viability at 100 uM after 48 hrs under hypoxic conditions by MTT assay (reference value: 100%); assay type: functional; conditions: Homo sapiens, HT-29, 48 h; read-out: Activity; summary of the method: as §1
HT-29 [4] = test: Cytotoxicity against human HT-29 cells assessed as reduction in cell viability after 48 hrs under hypoxic conditions by MTT assay; assay type: functional, cell-based; conditions: for IC50: HT-29, 48 h; summary of the method: as §1
HT-29 [5] = test: Cytotoxicity against human HT-29 cells assessed as reduction in cell viability after 48 hrs under normoxic conditions by MTT assay; assay type: functional, cell-based; conditions: for IC50: HT-29, 48 h; summary of the method: as §1
MDA-MB-231 [6] = test: Cytotoxicity against human MDA-MB-231 cells assessed as cell viability at 200 uM after 48 hrs under hypoxic conditions by MTT assay (reference value: 100%); assay type: functional; conditions: MDA-MB-231, 48 h, read-out: Activity; summary of the method: as §1
PC-3 [7] = test: Cytotoxicity against human PC3 cells assessed as cell viability at 200 uM after 48 hrs under hypoxic conditions by MTT assay (reference value: 100%); assay type: functional; conditions: PC-3, 48 h, read-out: Activity; summary of the method: as §1
MDA-MB-231 [8] = test: Cytotoxicity against human MDA-MB-231 cells assessed as cell viability at 30 uM after 48 hrs under normoxic conditions by MTT assay (reference value: 100%); assay type: functional; conditions: MDA-MB-231, 48 h, read-out: Activity; summary of the method: as §1
PC-3 [9] = test: Cytotoxicity against human PC3 cells assessed as cell viability at 30 uM after 48 hrs under hypoxic conditions by MTT assay (reference value: 100%); assay type: functional; conditions: PC-3, 48 h, read-out: Activity; summary of the method: as §1
HT-29 [10] = test: Cytotoxicity against human HT-29 cells assessed as cell viability at 200 uM after 48 hrs under normoxic conditions by MTT assay (reference value: 100%); assay type: functional; conditions: Homo sapiens, HT-29, 48 h; read-out: Activity; summary of the method: as §1
Carbonic anhydrase 9 = Carbonic anhydrase 9 (Homo sapiens, UniProt Q16790); test: Inhibition of carbonic anhydrase 9 (unknown origin) preincubated for 15 mins by stopped flow CO2 hydration assay
HT-29 [11] = test: Cytotoxicity against human HT-29 cells assessed as cell viability at 100 uM after 48 hrs under normoxic conditions by MTT assay (reference value: 100%); assay type: functional; conditions: Homo sapiens, HT-29, 48 h; read-out: Activity; summary of the method: as §1
PC-3 [12] = test: Cytotoxicity against human PC3 cells assessed as cell viability at 100 uM after 48 hrs under normoxic conditions by MTT assay (reference value: 100%); assay type: functional; conditions: PC-3, 48 h, read-out: Activity; summary of the method: as §1
HT-29 [13] = test: Cytotoxicity against human HT-29 cells assessed as cell viability at 30 uM after 48 hrs under normoxic conditions by MTT assay (reference value: 100%); assay type: functional; conditions: Homo sapiens, HT-29, 48 h; read-out: Activity; summary of the method: as §1
PC-3 [14] = test: Cytotoxicity against human PC3 cells assessed as reduction in cell viability after 48 hrs under hypoxic conditions by MTT assay; assay type: functional, cell-based; conditions: for IC50: PC-3, 48 h; summary of the method: as §1
MDA-MB-231 [15] = test: Cytotoxicity against human MDA-MB-231 cells assessed as cell viability at 100 uM after 48 hrs under normoxic conditions by MTT assay (reference value: 100%); assay type: functional; conditions: MDA-MB-231, 48 h, read-out: Activity; summary of the method: as §1
MDA-MB-231 [16] = test: Cytotoxicity against human MDA-MB-231 cells assessed as reduction in cell viability after 48 hrs under hypoxic conditions by MTT assay; assay type: functional, cell-based; conditions: for IC50: MDA-MB-231, 48 h; summary of the method: as §1
MDA-MB-231 [17] = test: Cytotoxicity against human MDA-MB-231 cells assessed as cell viability at 100 uM after 48 hrs under hypoxic conditions by MTT assay (reference value: 100%); assay type: functional; conditions: MDA-MB-231, 48 h, read-out: Activity; summary of the method: as §1
MDA-MB-231 [18] = test: Cytotoxicity against human MDA-MB-231 cells assessed as cell viability at 30 uM after 48 hrs under hypoxic conditions by MTT assay (reference value: 100%); assay type: functional; conditions: MDA-MB-231, 48 h, read-out: Activity; summary of the method: as §1
MDA-MB-231 [19] = test: Cytotoxicity against human MDA-MB-231 cells assessed as cell viability at 200 uM after 48 hrs under normoxic conditions by MTT assay (reference value: 100%); assay type: functional; conditions: MDA-MB-231, 48 h, read-out: Activity; summary of the method: as §1
PC-3 [20] = test: Cytotoxicity against human PC3 cells assessed as cell viability at 200 uM after 48 hrs under normoxic conditions by MTT assay (reference value: 100%); assay type: functional; conditions: PC-3, 48 h, read-out: Activity; summary of the method: as §1
HT-29 [21] = test: Cytotoxicity against human HT-29 cells assessed as cell viability at 200 uM after 48 hrs under hypoxic conditions by MTT assay (reference value: 100%); assay type: functional; conditions: Homo sapiens, HT-29, 48 h; read-out: Activity; summary of the method: as §1
PC-3 [22] = test: Cytotoxicity against human PC3 cells assessed as cell viability at 30 uM after 48 hrs under normoxic conditions by MTT assay (reference value: 100%); assay type: functional; conditions: PC-3, 48 h, read-out: Activity; summary of the method: as §1
Carbonic anhydrase 12 = Carbonic anhydrase 12 (Homo sapiens, UniProt O43570)
HT-29 [23] = test: Cytotoxicity against human HT-29 cells assessed as cell viability at 30 uM after 48 hrs under hypoxic conditions by MTT assay (reference value: 100%); assay type: functional; conditions: Homo sapiens, HT-29, 48 h; read-out: Activity; summary of the method: as §1
PC-3 [24] = test: Cytotoxicity against human PC3 cells assessed as cell viability at 100 uM after 48 hrs under hypoxic conditions by MTT assay (reference value: 100%); assay type: functional; conditions: PC-3, 48 h, read-out: Activity; summary of the method: as §1
Homo sapiens = species: Homo sapiens; test: Selectivity ratio of Ki for carbonic anhydrase 2 (unknown origin) to Ki for carbonic anhydrase 9 (unknown origin)
Carbonic anhydrase 1 = Carbonic anhydrase 1 (Homo sapiens, UniProt P00915); test: Inhibition of recombinant human cytosolic carbonic anhydrase 1 preincubated for 15 mins by stopped flow CO2 hydration assay
Carbonic anhydrase 1, sequence (P00915 whole entry): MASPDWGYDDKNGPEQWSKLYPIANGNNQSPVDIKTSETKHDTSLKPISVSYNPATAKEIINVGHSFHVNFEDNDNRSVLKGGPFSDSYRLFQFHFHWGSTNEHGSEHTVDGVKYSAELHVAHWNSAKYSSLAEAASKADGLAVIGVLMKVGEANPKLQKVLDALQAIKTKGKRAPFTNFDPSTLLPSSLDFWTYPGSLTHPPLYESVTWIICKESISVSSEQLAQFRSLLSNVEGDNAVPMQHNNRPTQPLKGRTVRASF

Carbonic anhydrase 12, sequence (O43570 whole entry): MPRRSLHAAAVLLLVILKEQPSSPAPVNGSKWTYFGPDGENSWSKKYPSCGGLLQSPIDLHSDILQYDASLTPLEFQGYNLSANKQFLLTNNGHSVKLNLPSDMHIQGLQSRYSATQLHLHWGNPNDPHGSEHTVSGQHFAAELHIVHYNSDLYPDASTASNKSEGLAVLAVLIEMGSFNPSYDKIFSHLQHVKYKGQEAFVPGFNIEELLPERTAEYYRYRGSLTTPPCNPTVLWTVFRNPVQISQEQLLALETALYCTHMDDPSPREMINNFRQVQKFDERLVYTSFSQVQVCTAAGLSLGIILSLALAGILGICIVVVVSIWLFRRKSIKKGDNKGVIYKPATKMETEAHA

Compound	Activity (PC-3 [1])	IC50 (PC-3 [1]) [µM]	Activity (MDA-MB-231 [2])	IC50 (MDA-MB-231 [2]) [µM]	viability at 100 µM (HT-29 [3]) [%]	Activity (HT-29 [4])	IC50 (HT-29 [4]) [µM]	Activity (HT-29 [5])	IC50 (HT-29 [5]) [µM]	viability at 200 µM (MDA-MB-231 [6]) [%]	viability at 200 µM (PC-3 [7]) [%]	viability at 30 µM (MDA-MB-231 [8]) [%]	viability at 30 µM (PC-3 [9]) [%]	viability at 200 µM (HT-29 [10]) [%]	Ki (Carbonic anhydrase 9) [µM]	viability at 100 µM (HT-29 [11]) [%]	viability at 100 µM (PC-3 [12]) [%]	viability at 30 µM (HT-29 [13]) [%]	Activity (PC-3 [14])	Ki (Carbonic anhydrase 12) [µM]	further results
NS(=O)(=O)c1cc(NC(=O)Nc2c(F)c(F)c(F)c(F)c2F)c(O)c([N+](=O)[O-])c1	Dose-dependent effect	> 200	Dose-dependent effect	> 200	70.2	Dose-dependent effect	> 200	Dose-dependent effect	> 200	40.5	50.6	95.7	63.2	99.6	0.29	102	61.7	106	Dose-dependent effect	0.08	IC50 (PC-3 [14]): > 200 µM; viability at 100 µM (MDA-MB-231 [15]): 66.7%; Activity (MDA-MB-231 [16]): Dose-dependent effect; IC50 (MDA-MB-231 [16]): 101 µM; viability at 100 µM (MDA-MB-231 [17]): 50.2%; viability at 30 µM (MDA-MB-231 [18]): 56.2%; viability at 200 µM (MDA-MB-231 [19]): 60.2%; viability at 200 µM (PC-3 [20]): 60.2%; viability at 200 µM (HT-29 [21]): 65.3%; viability at 30 µM (PC-3 [22]): 69%; viability at 30 µM (HT-29 [23]): 75.6%; viability at 100 µM (PC-3 [24]): 53.2%
NS(=O)(=O)c1cc(NC(=O)NCCc2ccccc2)c(O)c([N+](=O)[O-])c1	Dose-dependent effect	> 200	Dose-dependent effect	> 200	57.3	Dose-dependent effect	> 200	Dose-dependent effect	> 200	48.2	61.9	108	85.2	80.7	0.11	85.8	68.5	97.6	Dose-dependent effect	0.31	Ratio Ki (Homo sapiens): 28; IC50 (PC-3 [14]): > 200 µM; viability at 100 µM (MDA-MB-231 [15]): 107%; Activity (MDA-MB-231 [16]): Dose-dependent effect; IC50 (MDA-MB-231 [16]): 194 µM; viability at 100 µM (MDA-MB-231 [17]): 79.8%; viability at 30 µM (MDA-MB-231 [18]): 72%; viability at 200 µM (MDA-MB-231 [19]): 85.1%; viability at 200 µM (PC-3 [20]): 63.5%; viability at 200 µM (HT-29 [21]): 53.8%; viability at 30 µM (PC-3 [22]): 115%; viability at 30 µM (HT-29 [23]): 76.7%; viability at 100 µM (PC-3 [24]): 62.7%
NS(=O)(=O)c1cc(NC(=O)Nc2ccc3c(c2)OCO3)c(O)c([N+](=O)[O-])c1	Dose-dependent effect	> 200	Dose-dependent effect	> 200	22.8	Dose-dependent effect	79.5	Dose-dependent effect	> 200	67.5	70.2	105	101	60.4	0.15	62.7	65.9	71.5	Dose-dependent effect	0.25	Ki (Carbonic anhydrase 1): > 50 µM; Ratio Ki (Homo sapiens): 30; IC50 (PC-3 [14]): > 200 µM; viability at 100 µM (MDA-MB-231 [15]): 95%; Activity (MDA-MB-231 [16]): Dose-dependent effect; IC50 (MDA-MB-231 [16]): > 200 µM; viability at 100 µM (MDA-MB-231 [17]): 92.2%; viability at 30 µM (MDA-MB-231 [18]): 105%; viability at 200 µM (MDA-MB-231 [19]): 103%; viability at 200 µM (PC-3 [20]): 61.6%; viability at 200 µM (HT-29 [21]): 24.6%; viability at 30 µM (PC-3 [22]): 80.1%; viability at 30 µM (HT-29 [23]): 28.3%; viability at 100 µM (PC-3 [24]): 77.5%
NS(=O)(=O)c1cc(NC(=O)Nc2ccccc2)c(O)c([N+](=O)[O-])c1	–	–	–	–	–	–	–	–	–	–	–	–	–	–	0.94	–	–	–	–	0.83	Ki (Carbonic anhydrase 1): > 50 µM; Ratio Ki (Homo sapiens): 3
